Screening data (PubChem BioAssay)
Sampled rows, rich in hits. Any-hit rate of the full collection: about 2.4%.
NRP1-CendR mod – modulators of CendR peptide binding to NRP-1, primary screen, biochemical, fluorescence polarization, uHTS | FAM-RPARPAR peptide binding to NRP-1 | AID 602438, 2012 | Neuropilin-1 (Homo sapiens), O14786 | 360,000 compounds, 0.85% hits | inhibition, % at 25 µM;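 active = inhibition or corrected inhibition above about 18%, plus a signal ratio from 0.5 to 1.5, limit read from the data, passing the limit was not always enough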
Target sequence (O14786 whole entry, looked up): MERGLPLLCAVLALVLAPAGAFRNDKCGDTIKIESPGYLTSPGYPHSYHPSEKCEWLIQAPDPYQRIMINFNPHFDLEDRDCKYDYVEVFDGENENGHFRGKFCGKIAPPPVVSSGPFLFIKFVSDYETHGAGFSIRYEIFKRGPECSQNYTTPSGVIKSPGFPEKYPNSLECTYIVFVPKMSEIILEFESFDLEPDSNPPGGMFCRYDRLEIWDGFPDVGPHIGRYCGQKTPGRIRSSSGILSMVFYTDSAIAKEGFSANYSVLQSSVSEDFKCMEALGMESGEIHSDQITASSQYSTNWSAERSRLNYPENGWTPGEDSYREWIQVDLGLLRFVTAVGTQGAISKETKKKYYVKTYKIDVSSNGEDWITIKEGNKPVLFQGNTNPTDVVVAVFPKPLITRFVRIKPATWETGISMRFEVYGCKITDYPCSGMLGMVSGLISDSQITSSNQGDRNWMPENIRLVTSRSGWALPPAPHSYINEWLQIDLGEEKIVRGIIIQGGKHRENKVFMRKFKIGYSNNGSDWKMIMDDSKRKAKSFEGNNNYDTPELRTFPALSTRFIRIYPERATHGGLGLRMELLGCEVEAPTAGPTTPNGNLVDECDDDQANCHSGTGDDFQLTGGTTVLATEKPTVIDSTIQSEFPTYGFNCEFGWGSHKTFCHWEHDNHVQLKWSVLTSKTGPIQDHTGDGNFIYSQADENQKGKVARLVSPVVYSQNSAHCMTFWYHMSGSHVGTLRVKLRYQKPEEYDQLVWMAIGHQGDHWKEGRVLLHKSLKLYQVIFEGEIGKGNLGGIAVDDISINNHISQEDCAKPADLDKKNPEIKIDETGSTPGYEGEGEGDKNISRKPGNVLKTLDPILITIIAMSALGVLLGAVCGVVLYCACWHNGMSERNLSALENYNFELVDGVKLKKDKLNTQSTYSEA
MIN6 prolif-1 – inducers of MIN6 beta-cell proliferation, primary screen, ATP luminescence, uHTS; proliferation, % at 10 µM; AID 2380, 2010; 330,000 compounds, 0.29% hits; MIN6 cells proliferation, ATPlite luminescence, 48 h; cells starved in 0.2% serum; 100% = growth in 10% serum;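 active = compounds whose signal lies at least 3.5 SD above the mean of all wells on their plate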
MT1-MMP act inh – blockers of MT1-MMP proenzyme processing, primary screen, HT1080 RFP-PRO-GFP cells, GFP/RFP fluorescence. GFP/RFP ratio fluorescence, overnight; percent of plate control window, DMSO zero. GFP/RFP ratio change, % at 20 µM. 360,000 compounds, 0.061% hits. AID 651647, 2012;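 active = GFP/RFP ratio change of at least 30% with cell ATP level not reduced by more than half and red fluorescence within 50% of control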
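system = RFP-PRO-GFP reporter HT1080 cells | dosing = 20 µM single dose, 1% DMSO | timing = overnight cell settling, then overnight compound exposure, 37 °C, 5% CO2 | read-out basis = GFP/RFP fluorescence ratio | controls = DMSO and RFP-L50D-GFP cell wells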
SENP1 FRET inh – human SENP1 catalytic domain inhibitors, primary screen, biochemical, FRET, uHTS; recombinant SENP1 catalytic domain, CyPet-SUMO1-YPet FRET cleavage; AID 624204, 2012; inhibition, % at 10 µM; 360,000 compounds, 0.21% hits;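 active = inhibition at least 30% at 10 µM, raw YFP signal under a set limit, fluorescence ratio 0.5 to 1.5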
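Assay system: hSENP1 catalytic domain, recombinant. Amount: SENP1 enzyme, 20 pM final. Schedule: 50 min reaction, RT, dark. Technique: FRET, CFP and YFP emission. Control set: no-enzyme wells low, DMSO-plus-enzyme wells high control.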
Myeloid diff MLP – induction of myeloid progenitor differentiation, primary screen, cell-based, flow cytometry, MLPCN library; ER-HoxA9 myeloid progenitors, lysozyme-GFP differentiation; calls only at 10 µM; 360,000 compounds, 1% hits; AID 624256, 2012;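 active = normalized GFP-positive differentiation at or above the plate's own cutoff, the solvent-only control mean plus 3 SD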;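 also: cells exposed to compound for four days before flow analysis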
DAGLB inh – DAGLB lipase inhibitors, primary screen, biochemical, fluorescence, HTS; 340,000 compounds, 0.059% hits; HEK293T DAGLB membrane lysate, EnzChek fluorogenic substrate; inhibition, % at 5.17 µM; in the data active = inhibition above about 34%
MIN6 prolif-2 – inducers of beta-cell proliferation in MIN6, confirmation, MIN6 cells, mouse; shares compounds with MIN6 prolif-1; ATPlite luminescence, 48 h; cells kept in 0.2% serum; scaled between 0.2% and 10% serum; proliferation increase, % at 50 µM; 920 tested, under 10 active;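 active = proliferation increase above 40% at any of the four tested concentrations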
Large screens that a line does not name were inactive (follow-up assays come after a bar, where shown); ! = not confirmed by another sample.

COc1ccc(S(=O)(=O)Cc2ccc(C(=O)NCc3ccccc3OC)o2)cc1	Myeloid diff MLP inconclusive
COc1ccc(/C=C/C(=O)Nc2cc(S(=O)(=O)N3CCOCC3)ccc2N2CCCC2)cc1OC	MIN6 prolif-1 7.3 | MIN6 prolif-2 inactive
CCN1C(=O)/C(=C/c2ccc(C)o2)N(C)C1=S	MIN6 prolif-1 0.0 | MIN6 prolif-2 inactive
O=[N+]([O-])c1cccc(N2Cc3ccccc3C2)c1	none
O=C(CSc1n[nH]c(=O)n1-c1ccc2c(c1)OCCO2)Nc1ccccc1	MIN6 prolif-1 4.9 | MIN6 prolif-2 inactive
O=C(c1ccc(-n2ccnc2)cc1)N1CCCC(CO)(Cc2cccc(Cl)c2)C1 (stereo unspecified)	MIN6 prolif-1 16 | MIN6 prolif-2 inactive
Nc1nonc1N/N=C/c1c(O)ccc2ccccc12	none
COc1cc(/C=N/NC(=O)CN(Cc2ccccc2)S(=O)(=O)c2ccc3c(c2)OCCO3)ccc1O	MIN6 prolif-1 0.0 | MIN6 prolif-2 inactive
Cc1ccc(-c2csc3ncnc(Nc4ccc(C(=O)O)cc4)c23)cc1	none
CCCCCCN1C[C@@H](n2cc(COC(=O)c3ccccc3)nn2)[C@H](O)C[C@@H]1c1ccc(Cl)cc1	none (no result: MIN6 prolif-1)
CCc1nc2ccc(C(=O)Nc3cccc(NS(C)(=O)=O)c3)cn2c1N(CCC(C)C)CCN(C)C	none (no result: MIN6 prolif-1, DAGLB inh)
Cc1ccc(-n2c(C)c([N+](=O)[O-])c3ccc(O)cc32)cc1	MIN6 prolif-1 7.7 (no result: NRP1-CendR mod, MT1-MMP act inh, SENP1 FRET inh, Myeloid diff MLP, DAGLB inh) | MIN6 prolif-2 inactive
O=C1OCc2cc(NC(=O)C3CCCO3)ccc21 (stereo unspecified)	none
COc1cccc(C(C(=O)NC(C)(C)C)N(C(=O)CCC(=O)Nc2cc(C)on2)C(C)(C)C)c1OC (stereo unspecified)	MIN6 prolif-1 5.2 | MIN6 prolif-2 inactive
COc1ccc2[nH]c3c(c2c1)CC(C)NC3=O (stereo unspecified)	MIN6 prolif-1 7.3 | MIN6 prolif-2 inactive
O=C(NC1CCCC1)C1CCCN(S(=O)(=O)c2cccc3cccnc23)C1 (stereo unspecified)	MIN6 prolif-1 9.5 | MIN6 prolif-2 inactive
COc1ccc(/C=C/C(=O)Nc2ccccc2F)cc1S(=O)(=O)N1CCOCC1	none
CCCn1c(=N)c(S(=O)(=O)c2ccc(F)cc2)cc2c(=O)n3ccccc3nc21	MIN6 prolif-1 17 | MIN6 prolif-2 inactive
Cn1nccc1C(=O)N1CCC(Cc2ccccc2)CC1	none
COc1cc(/C=N/NS(=O)(=O)c2ccc3ccccc3c2)ccc1OCCN1CCOCC1	MIN6 prolif-1 0.0 | MIN6 prolif-2 inactive
O=C(COc1ccccc1)NC1=NCCS1	none
COCC(C)n1c(SCC(=O)N2CC(=O)Nc3ccccc32)nc2ccccc2c1=O (stereo unspecified)	MIN6 prolif-1 11 | MIN6 prolif-2 inactive
CCOC(=O)C1=C(c2ccccc2)OC(N)=C(C#N)C1C1CCCCC1 (stereo unspecified)	none
Cc1cc(C)c(NS(=O)(=O)c2ccccc2)c(C)c1	none (no result: MIN6 prolif-1)
CC(C)n1ncc2c(C(=O)NCc3cccnc3)cc(C3CC3)nc21	MIN6 prolif-1 11 | MIN6 prolif-2 inactive
CC(=O)CCc1ccc(OCCCOc2cccc3cccnc23)cc1	MIN6 prolif-1 5.7 | MIN6 prolif-2 inactive
CCn1c(C)nc2cc(C(=O)N/N=C/c3ccc(OC)cc3)ccc21	MIN6 prolif-1 7.8 (no result: DAGLB inh) | MIN6 prolif-2 inactive
O=C1Nc2ccccc2/C1=N/c1sc2c(c1C(=O)NCCc1ccccc1)CCCC2	none
CCN(CC)S(=O)(=O)c1ccc2c3c(cccc13)C(=O)N2	MIN6 prolif-1 11.3 | MIN6 prolif-2 inactive
Cc1cc(C)c(C(N)=O)c(SCC(=O)c2cc(C)n(-c3cc(C)on3)c2C)n1	none
COc1cc(C2c3cc4c(cc3OC(NNC(N)=O)C2C)OCO4)cc(OC)c1OC (stereo unspecified)	none (no result: MIN6 prolif-1, Myeloid diff MLP)
O=C(N1CCN(c2cccc(Cl)c2)CC1)C1(c2cccs2)CCOCC1	none
Cc1ccc(CNC(=O)CN(C)S(=O)(=O)c2cnc[nH]2)cc1	none
CCN(CC)C(=S)SCC(=O)c1c(C)[nH]c2ccccc12	MIN6 prolif-1 0.0 | MIN6 prolif-2 inactive
C=CCNC(=O)C1CC(=O)N(c2ccc(OCC(=O)Nc3ccccc3)cc2)C1 (stereo unspecified)	none
COc1ccc(/C=C/C(=O)OCC(=O)NC2CCCC2)cc1OC	MIN6 prolif-1 11 | MIN6 prolif-2 inactive
COc1ccc(C2c3ccc(O)cc3Oc3ncn(Cc4ccco4)c(=N)c32)cc1OC (stereo unspecified)	none
COc1ccc(/C=C2\N=C(SC)N(C)C2=O)cc1	none
COc1cc(OC)c(S(=O)(=O)NC(C)C)cc1S(=O)(=O)NC(C)C	none
CCn1c(NC(=O)Nc2cccc(C)c2C)cc2sccc21	none
Cc1ccc(S(=O)(=O)N(CCC(=O)NCc2ccccc2F)c2ccccc2)cc1	none
COc1ccc(Nc2nc(N)nc(COc3ccc(OC)cc3)n2)cc1	none
CCCC(=O)N1CCC1(C)C(=O)Nc1cc(OC)ccc1OC (stereo unspecified)	none (no result: MIN6 prolif-1, DAGLB inh)
Cc1ccc2c(=O)n3c(nc2c1)C(Cc1ccc(O)cc1)NC(=O)c1cccnc1-3 (stereo unspecified)	none (no result: MIN6 prolif-1)
O=S(=O)(c1ccc(Oc2ccc(F)c(Cl)c2)nc1)N1CCOCC1	MIN6 prolif-1 13 | MIN6 prolif-2 inactive
Cc1cc(C)c(C)c(S(=O)(=O)Nc2ccccc2C(=O)NCCCN2CCOCC2)c1C	MIN6 prolif-1 8.2 | MIN6 prolif-2 inactive
CCOC(=O)C1CCN(C(=O)C2(NC(=O)Nc3ccc(F)cc3F)CCCCC2)CC1	MIN6 prolif-1 7.6 | MIN6 prolif-2 inactive
COc1ccccc1C(=O)Nc1sc(C(=O)N2CCCC2)c(C)c1C#N	MIN6 prolif-1 8.8 | MIN6 prolif-2 inactive
COc1cccc(/C=N/NC(=O)c2ccc([N+](=O)[O-])cc2Cl)c1O	none
O=c1c2ccccc2nc(SCc2cn3ccsc3n2)n1-c1ccccc1F	none
